Data from ChEMBL document CHEMBL4325842, “Design, synthesis, and biological evaluation of novel aminopyrimidinylisoindolines as AXL kinase inhibitors” (Bioorg Med Chem Lett, 2018).

Assays:
[1] = target: Dual specificity mitogen-activated protein kinase kinase 1 (Homo sapiens) (UniProt Q02750); assay: Inhibition of human MEK1 at 10 uM using ERK2 (K52R) as substrate by [gamma-33P]-ATP assay relative to control
Outline: (§1)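 Commercial kinase panel screen at a single concentration of 10 μM. % inhibition was calculated as 100 minus % activity.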

[2] = target: Mitogen-activated protein kinase 8 (Homo sapiens) (UniProt P45983); assay: Inhibition of human JNK1 at 10 uM using ATF2 as substrate by [gamma-33P]-ATP assay relative to control; outline: as §1
Mitogen-activated protein kinase 8 (Homo sapiens), sequence (P45983 whole entry): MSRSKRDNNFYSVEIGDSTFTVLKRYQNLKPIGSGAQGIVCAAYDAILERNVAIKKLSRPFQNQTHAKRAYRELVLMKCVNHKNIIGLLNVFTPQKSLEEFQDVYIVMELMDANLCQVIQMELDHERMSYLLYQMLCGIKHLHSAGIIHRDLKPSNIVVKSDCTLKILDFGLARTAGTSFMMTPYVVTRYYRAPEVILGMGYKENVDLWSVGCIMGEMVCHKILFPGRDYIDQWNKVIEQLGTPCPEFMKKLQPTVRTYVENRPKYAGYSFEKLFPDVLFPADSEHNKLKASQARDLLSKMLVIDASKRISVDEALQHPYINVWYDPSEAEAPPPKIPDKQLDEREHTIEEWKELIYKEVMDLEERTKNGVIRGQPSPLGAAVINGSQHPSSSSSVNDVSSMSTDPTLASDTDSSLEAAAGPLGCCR

[3] = target: Activated CDC42 kinase 1 (Homo sapiens) (UniProt Q07912); assay: Inhibition of human ACK1 at 10 uM using EAIYAAPFAKKK as substrate by [gamma-33P]-ATP assay relative to control; outline: as §1
[4] = target: Proto-oncogene tyrosine-protein kinase Src (Homo sapiens) (UniProt P12931); assay: Inhibition of human c-SRC at 10 uM using poly[Glu:Tyr] (4:1) as substrate by [gamma-33P]-ATP assay relative to control
Outline: (§2)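 Kinase-panel profiling (50 oncogenic kinases) run by an outside contract service. The test compound was tested at a single concentration of 10 μM. Percent inhibition was calculated as 100 minus % remaining activity.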

HepG2 = assay: Antiproliferative activity against human HepG2 cells after 2 days by spectrophotometric analysis; assay type: functional; details: HepG2, 48 h
IMR-32 = assay: Antiproliferative activity against human IMR32 cells after 2 days by spectrophotometric analysis; assay type: functional; details: IMR-32, 48 h
[5] = target: Tyrosine-protein kinase ABL1 (Homo sapiens) (UniProt P00519); assay: Inhibition of human ABL1 at 10 uM using EAIYAAPFAKKK as substrate by [gamma-33P]-ATP assay relative to control; outline: as §1
Tyrosine-protein kinase ABL1 (Homo sapiens), sequence (P00519 whole entry): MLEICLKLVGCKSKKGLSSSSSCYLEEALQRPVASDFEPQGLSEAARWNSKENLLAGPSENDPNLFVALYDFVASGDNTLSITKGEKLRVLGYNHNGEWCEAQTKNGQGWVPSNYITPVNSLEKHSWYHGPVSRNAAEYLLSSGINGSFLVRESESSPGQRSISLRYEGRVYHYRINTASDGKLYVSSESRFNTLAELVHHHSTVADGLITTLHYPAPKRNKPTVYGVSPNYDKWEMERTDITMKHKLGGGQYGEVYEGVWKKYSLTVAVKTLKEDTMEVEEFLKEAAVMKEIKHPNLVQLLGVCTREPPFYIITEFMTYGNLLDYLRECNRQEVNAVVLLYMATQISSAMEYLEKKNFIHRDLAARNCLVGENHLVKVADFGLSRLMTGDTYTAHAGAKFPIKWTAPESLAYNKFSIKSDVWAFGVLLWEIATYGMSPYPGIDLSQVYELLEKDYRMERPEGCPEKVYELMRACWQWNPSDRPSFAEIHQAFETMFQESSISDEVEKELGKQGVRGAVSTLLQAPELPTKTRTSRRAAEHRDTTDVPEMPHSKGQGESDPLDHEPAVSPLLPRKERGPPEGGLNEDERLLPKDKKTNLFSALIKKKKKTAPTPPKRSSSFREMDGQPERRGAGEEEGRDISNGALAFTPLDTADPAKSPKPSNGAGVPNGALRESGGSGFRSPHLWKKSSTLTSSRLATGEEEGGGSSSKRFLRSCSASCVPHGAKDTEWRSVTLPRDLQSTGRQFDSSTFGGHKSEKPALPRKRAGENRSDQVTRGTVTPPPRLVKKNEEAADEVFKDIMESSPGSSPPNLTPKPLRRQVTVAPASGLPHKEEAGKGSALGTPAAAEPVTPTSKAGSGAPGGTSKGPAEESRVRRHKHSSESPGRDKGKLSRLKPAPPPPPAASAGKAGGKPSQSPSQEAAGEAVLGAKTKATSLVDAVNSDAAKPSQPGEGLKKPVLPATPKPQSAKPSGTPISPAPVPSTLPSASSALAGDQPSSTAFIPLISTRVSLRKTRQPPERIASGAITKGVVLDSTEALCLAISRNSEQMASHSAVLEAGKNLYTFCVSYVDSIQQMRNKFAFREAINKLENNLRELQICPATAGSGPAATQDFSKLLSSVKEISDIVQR

[6] = target: Serine/threonine-protein kinase pim-1 (Homo sapiens) (UniProt P11309); assay: Inhibition of human PIM1 at 10 uM using KKRNRTLTK as substrate by [gamma-33P]-ATP assay relative to control; outline: as §2
[7] = target: Macrophage-stimulating protein receptor (Homo sapiens) (UniProt Q04912); assay: Inhibition of human RON at 10 uM using KKSRGDYMTMQIG as substrate by [gamma-33P]-ATP assay relative to control; outline: as §2
[8] = target: Tyrosine-protein kinase Lck (Homo sapiens) (UniProt P06239); assay: Inhibition of human LCK at 10 uM using poly[Glu:Tyr] (4:1) as substrate by [gamma-33P]-ATP assay relative to control; outline: as §1
Tyrosine-protein kinase Lck (Homo sapiens), sequence (P06239 2-509 limits assumed): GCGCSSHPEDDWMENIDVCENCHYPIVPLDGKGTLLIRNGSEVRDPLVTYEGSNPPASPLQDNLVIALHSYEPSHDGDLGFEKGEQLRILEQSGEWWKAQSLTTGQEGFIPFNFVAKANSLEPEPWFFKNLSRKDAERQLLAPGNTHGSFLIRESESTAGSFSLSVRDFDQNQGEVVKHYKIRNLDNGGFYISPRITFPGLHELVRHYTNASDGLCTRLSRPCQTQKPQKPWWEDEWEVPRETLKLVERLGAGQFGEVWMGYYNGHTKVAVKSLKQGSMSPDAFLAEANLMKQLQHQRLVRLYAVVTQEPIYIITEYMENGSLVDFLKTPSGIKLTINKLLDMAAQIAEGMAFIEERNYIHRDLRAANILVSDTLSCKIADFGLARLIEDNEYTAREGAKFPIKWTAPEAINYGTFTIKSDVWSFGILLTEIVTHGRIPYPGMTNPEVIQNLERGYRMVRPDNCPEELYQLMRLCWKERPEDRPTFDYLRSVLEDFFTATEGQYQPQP

[9] = target: Tyrosine-protein kinase Mer (Homo sapiens, UniProt Q12866); assay: Inhibition of human MER using poly[Glu:Tyr] (4:1) as substrate by [gamma-33P]-ATP assay
Tyrosine-protein kinase Mer, sequence (Q12866 whole entry): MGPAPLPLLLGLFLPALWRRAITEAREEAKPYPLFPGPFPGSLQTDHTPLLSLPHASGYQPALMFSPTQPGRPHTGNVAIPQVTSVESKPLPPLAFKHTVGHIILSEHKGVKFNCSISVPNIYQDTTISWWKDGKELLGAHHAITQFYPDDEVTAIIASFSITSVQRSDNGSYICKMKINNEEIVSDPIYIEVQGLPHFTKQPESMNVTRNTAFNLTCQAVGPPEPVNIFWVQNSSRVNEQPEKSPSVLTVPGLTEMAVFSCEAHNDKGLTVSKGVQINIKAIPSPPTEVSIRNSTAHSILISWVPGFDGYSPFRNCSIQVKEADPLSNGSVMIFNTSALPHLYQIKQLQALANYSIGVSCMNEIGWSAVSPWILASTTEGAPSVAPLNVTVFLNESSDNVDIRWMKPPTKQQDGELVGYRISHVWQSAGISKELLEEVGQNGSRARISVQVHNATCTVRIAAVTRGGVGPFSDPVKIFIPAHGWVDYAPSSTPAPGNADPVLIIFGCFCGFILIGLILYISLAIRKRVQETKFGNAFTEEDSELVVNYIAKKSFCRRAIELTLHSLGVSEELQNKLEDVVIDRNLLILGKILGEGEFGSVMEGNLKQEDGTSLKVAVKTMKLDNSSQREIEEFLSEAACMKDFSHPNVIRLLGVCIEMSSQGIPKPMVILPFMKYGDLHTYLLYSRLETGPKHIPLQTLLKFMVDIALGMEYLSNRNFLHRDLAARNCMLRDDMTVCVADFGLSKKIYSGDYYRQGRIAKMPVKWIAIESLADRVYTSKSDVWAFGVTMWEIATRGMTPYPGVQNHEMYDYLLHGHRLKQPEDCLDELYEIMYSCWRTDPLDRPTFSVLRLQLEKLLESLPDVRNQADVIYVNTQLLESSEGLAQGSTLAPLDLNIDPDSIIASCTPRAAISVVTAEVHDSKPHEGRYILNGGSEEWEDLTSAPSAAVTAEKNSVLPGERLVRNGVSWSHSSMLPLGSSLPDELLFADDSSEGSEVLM

PANC-1 = assay: Antiproliferative activity against human PANC1 cells after 2 days by spectrophotometric analysis; assay type: functional; details: PANC-1, 48 h
[10] = target: Inhibitor of nuclear factor kappa-B kinase subunit alpha (Homo sapiens) (UniProt O15111); assay: Inhibition of human IKKalpha at 10 uM using KKKKERLLDDRHDSGLDSMKDEE as substrate by [gamma-33P]-ATP assay relative to control; outline: as §1
Inhibitor of nuclear factor kappa-B kinase subunit alpha (Homo sapiens), sequence (O15111 whole entry): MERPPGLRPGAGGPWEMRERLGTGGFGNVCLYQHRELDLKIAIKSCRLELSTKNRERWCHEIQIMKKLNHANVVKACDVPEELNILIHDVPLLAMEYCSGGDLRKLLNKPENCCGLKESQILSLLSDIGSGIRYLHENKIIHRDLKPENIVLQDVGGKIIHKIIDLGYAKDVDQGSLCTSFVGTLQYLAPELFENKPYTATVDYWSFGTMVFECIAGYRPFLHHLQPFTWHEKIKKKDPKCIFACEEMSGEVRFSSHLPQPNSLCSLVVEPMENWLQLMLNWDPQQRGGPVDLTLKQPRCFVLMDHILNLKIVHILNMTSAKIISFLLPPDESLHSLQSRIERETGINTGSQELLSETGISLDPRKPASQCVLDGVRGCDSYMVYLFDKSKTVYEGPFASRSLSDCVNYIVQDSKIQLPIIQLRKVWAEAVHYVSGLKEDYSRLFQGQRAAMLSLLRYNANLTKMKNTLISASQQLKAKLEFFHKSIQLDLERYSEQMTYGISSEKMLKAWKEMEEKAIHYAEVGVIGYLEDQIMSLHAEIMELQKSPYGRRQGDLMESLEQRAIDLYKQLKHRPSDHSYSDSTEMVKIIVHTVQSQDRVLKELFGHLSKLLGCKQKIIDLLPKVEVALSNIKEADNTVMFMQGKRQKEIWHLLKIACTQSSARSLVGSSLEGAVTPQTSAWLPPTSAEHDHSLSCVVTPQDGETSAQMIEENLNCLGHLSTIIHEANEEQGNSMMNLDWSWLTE

Focal adhesion kinase 1 = Focal adhesion kinase 1 (Homo sapiens, UniProt Q05397); assay: Inhibition of human FAK at 10 uM using poly[Glu:Tyr] (4:1) as substrate by [gamma-33P]-ATP assay relative to control; outline: as §1
[11] = target: Muscle, skeletal receptor tyrosine-protein kinase (Homo sapiens) (UniProt O15146); assay: Inhibition of human MUSK at 10 uM using MBP as substrate by [gamma-33P]-ATP assay relative to control; outline: as §1
[12] = target: Protein kinase C alpha type (Homo sapiens) (UniProt P17252); assay: Inhibition of human PKCalpha at 10 uM using ERMRPRKRQGSVRRRV as substrate by [gamma-33P]-ATP assay relative to control; outline: as §2
[13] = target: Serine/threonine-protein kinase 26 (Homo sapiens) (UniProt Q9P289); assay: Inhibition of human MST4 at 10 uM using MBP as substrate by [gamma-33P]-ATP assay relative to control; outline: as §1
HCT-116 = assay: Antiproliferative activity against human HCT116 cells after 2 days by spectrophotometric analysis; assay type: functional; details: HCT-116, 48 h
[14] = target: Tyrosine-protein kinase Lyn (Homo sapiens) (UniProt P07948); assay: Inhibition of human LYN at 10 uM using poly[Glu:Tyr] (4:1) as substrate by [gamma-33P]-ATP assay relative to control; outline: as §1
[15] = target: T1, Tyrosine-protein kinase receptor UFO (Homo sapiens, UniProt P30530); assay: Inhibition of N-terminal His-tagged recombinant human AXL (473 to end amino acids) expressed by baculovirus in Sf9 cells using axltide substrate and ATP by ADP-Glo luminescence assay
T1 sequence (P30530 whole entry): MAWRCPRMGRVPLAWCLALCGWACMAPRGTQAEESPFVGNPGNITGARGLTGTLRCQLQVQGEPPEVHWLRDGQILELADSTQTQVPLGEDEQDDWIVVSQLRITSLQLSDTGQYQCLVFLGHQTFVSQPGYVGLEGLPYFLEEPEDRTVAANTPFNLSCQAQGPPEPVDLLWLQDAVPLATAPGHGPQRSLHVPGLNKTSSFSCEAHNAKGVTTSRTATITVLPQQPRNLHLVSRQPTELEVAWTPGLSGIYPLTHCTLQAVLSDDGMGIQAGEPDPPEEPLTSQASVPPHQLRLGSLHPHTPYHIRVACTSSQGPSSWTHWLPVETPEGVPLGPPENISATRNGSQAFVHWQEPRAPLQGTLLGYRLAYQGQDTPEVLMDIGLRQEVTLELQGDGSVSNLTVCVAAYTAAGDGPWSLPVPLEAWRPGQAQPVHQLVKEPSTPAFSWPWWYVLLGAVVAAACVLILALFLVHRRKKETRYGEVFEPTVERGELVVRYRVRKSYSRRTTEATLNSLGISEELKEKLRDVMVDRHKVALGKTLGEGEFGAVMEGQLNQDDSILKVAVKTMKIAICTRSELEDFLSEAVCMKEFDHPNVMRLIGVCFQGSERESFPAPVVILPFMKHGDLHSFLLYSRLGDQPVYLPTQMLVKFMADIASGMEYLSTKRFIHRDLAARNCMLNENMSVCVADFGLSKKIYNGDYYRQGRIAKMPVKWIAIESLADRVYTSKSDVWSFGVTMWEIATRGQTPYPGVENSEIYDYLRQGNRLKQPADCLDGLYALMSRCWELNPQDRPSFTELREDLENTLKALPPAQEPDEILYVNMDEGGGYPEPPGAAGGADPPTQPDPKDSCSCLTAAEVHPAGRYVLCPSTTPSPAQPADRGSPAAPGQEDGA

[16] = target: Serine/threonine-protein kinase PAK 4 (Homo sapiens) (UniProt O96013); assay: Inhibition of human PAK4 at 10 uM using RRRLSFAEPG as substrate by [gamma-33P]-ATP assay relative to control; outline: as §2
Serine/threonine-protein kinase PAK 4 (Homo sapiens), sequence (O96013 whole entry, looked up): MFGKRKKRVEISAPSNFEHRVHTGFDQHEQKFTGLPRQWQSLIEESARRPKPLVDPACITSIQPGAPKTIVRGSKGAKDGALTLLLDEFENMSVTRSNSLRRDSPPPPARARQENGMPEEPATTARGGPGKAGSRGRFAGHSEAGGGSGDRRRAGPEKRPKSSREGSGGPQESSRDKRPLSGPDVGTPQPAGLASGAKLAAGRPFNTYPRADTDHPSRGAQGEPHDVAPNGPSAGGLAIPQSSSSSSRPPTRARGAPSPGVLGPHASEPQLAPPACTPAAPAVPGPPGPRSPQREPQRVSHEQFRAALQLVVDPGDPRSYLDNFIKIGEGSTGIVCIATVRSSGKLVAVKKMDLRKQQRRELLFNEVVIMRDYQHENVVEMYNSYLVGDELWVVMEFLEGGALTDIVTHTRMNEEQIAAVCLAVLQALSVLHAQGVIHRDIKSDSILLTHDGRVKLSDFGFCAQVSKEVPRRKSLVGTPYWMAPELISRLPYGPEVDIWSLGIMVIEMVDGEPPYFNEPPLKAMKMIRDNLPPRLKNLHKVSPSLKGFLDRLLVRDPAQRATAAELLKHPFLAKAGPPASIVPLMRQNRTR

[17] = target: Tyrosine-protein kinase receptor UFO (Homo sapiens) (UniProt P30530); assay: Inhibition of human AXL at 10 uM using EAIYAAPFAKKK as substrate by [gamma-33P]-ATP assay relative to control; outline: as §1

inhibition [1]: 3.6% | inhibition [2]: 45.1% | inhibition [3]: 91.1% | inhibition [4]: 88.2% | GI50 (HepG2): 1400 nM | inhibition [5]: 63.1% | inhibition [6]: 9.8% | inhibition [7]: 40.1% | inhibition [8]: 84.1% | IC50 [9]: 25 nM | GI50 (PANC-1): 430 nM | inhibition [10]: 14.1% | inhibition (Focal adhesion kinase 1): 96.4% | inhibition [11]: 66.6% | inhibition [12]: 19.3% | inhibition [13]: 25.3% | GI50 (HCT-116): 420 nM | inhibition [14]: 69.1% | IC50 [15]: < 0.5 nM | inhibition [16]: 16.2% | inhibition [17]: 92.1%
SMILES: CC(=O)N1CCN(c2ccc(Nc3ncc(C(F)(F)F)c(N4Cc5cccc(N(C)S(C)(=O)=O)c5C4)n3)cc2)CC1
GI50 (IMR-32): 260 nM
